For assay [1], the target named is T1, Monoacylglycerol lipase ABHD6 (Homo sapiens) (UniProt Q9BV23).
T1 sequence (whole entry): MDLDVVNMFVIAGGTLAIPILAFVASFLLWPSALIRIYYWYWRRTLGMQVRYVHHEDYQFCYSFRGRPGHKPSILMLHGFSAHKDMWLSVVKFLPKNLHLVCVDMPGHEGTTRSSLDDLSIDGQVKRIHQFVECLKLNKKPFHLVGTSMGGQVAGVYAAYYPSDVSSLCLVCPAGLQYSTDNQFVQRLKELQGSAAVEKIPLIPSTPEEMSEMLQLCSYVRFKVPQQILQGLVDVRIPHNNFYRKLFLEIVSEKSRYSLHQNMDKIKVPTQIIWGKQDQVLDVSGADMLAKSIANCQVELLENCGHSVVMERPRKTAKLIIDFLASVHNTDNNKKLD
The assay can be described thus: Inhibition of human ABHD6 expressed in HEK293 cells assessed as remaining enzyme activity by measuring reduction in glycerol production from 1-AG hydrolysis at 1 uM pre-incubated for 30 mins before 1-AG substrate addition and measured 90 mins post substrate addition by fluorescence method. It is filed as cell-based. In outline:
(§1)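 hABHD6-HEK293 lysates pretreated 30 min with DMSO or inhibitor, then given 1-AG (12.5 µM final). Glycerol release was followed kinetically by fluorescence (emission 590 nm). Blanks without lysate were subtracted. IC50 was taken at the 90 min time point by nonlinear fitting of dose–response curves.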

Assay [2] deals with T2, Fatty-acid amide hydrolase 1 (Homo sapiens) (UniProt O00519).
T2 sequence (whole entry): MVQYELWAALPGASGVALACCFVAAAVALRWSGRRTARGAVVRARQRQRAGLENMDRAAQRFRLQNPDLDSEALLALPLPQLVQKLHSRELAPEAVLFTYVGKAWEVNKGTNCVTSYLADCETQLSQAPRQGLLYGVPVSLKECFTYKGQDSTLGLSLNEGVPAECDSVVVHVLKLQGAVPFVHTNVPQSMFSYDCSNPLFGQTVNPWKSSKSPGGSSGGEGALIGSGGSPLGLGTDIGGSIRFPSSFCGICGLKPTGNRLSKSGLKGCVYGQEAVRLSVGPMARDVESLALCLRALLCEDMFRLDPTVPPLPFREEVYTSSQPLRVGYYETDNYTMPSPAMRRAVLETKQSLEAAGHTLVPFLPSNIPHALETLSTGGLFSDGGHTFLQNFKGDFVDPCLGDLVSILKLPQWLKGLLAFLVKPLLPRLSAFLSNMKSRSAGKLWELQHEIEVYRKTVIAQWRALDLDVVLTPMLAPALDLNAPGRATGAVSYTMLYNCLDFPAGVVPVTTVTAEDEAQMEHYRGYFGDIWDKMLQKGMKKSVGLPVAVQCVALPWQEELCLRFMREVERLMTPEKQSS
In words: Inhibition of human FAAH expressed in COS7 cell membranes at 10 uM pre-incubated for 10 mins before [3H]-AEA substrate addition by liquid scintillation counting. The settings on record: COS-7.

For assay [3], the target named is T3, Lysophosphatidylserine lipase ABHD12 (Homo sapiens) (UniProt Q8N2K0).
T3 sequence (whole entry): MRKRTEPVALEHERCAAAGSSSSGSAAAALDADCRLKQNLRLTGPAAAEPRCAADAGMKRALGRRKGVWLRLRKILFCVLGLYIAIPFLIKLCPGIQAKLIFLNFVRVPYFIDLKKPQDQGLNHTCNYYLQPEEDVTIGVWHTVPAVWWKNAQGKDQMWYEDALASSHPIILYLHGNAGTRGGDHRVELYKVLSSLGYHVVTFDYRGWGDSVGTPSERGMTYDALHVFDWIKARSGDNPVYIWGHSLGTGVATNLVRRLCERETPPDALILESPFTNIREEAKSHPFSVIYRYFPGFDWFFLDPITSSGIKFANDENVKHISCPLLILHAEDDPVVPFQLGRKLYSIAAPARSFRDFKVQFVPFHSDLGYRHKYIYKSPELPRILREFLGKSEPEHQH
The assay can be described thus: Inhibition of human ABHD12 expressed in HEK293 cells assessed as remaining enzyme activity at 1 uM pre-incubated for 10 mins before 2-AG substrate addition by HPLC method. In kind it is cell-based.

Assay [4] deals with T4, Monoglyceride lipase (Homo sapiens) (UniProt Q99685).
T4 sequence (whole entry): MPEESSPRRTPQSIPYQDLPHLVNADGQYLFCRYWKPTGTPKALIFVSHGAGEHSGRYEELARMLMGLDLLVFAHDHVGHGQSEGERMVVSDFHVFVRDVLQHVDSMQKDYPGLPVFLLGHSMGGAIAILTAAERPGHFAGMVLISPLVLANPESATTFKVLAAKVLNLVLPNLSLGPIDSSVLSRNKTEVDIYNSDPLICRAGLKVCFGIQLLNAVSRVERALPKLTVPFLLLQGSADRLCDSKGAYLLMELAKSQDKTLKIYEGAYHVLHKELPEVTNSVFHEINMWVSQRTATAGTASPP
The assay can be described thus: Inhibition of human MAGL expressed in HEK293 cells at 10 uM pre-incubated for 10 mins before 2-AG substrate addition by HPLC method. In kind it is cell-based. In short, it runs like this: (§2)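 Lysates of hMAGL-overexpressing HEK293 cells in 50 mM Tris–HCl pH 7.4 with 1 mM EDTA. After a 10 min preincubation with inhibitor or DMSO, 2-AG was added (final 50 µM) and incubated 10 min at 37 °C. The reaction was stopped and samples centrifuged. Arachidonic acid formation and 2-AG depletion were measured by HPLC. Replicates as for the FAAH assay.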

A further assay has as its target T5, Monoglyceride lipase (Homo sapiens, UniProt Q99685).
T5 sequence (Q99685 whole entry): T4 sequence (whole entry)
The assay can be described thus: Inhibition of human MAGL expressed in HEK293 cells pre-incubated for 10 mins before 2-AG substrate addition by HPLC method. The conditions noted are these: for IC50: read-out: IC50. It is filed as cell-based. In short, it runs like this: as §2

In assay [5] the target is T6, Fatty-acid amide hydrolase 1 (Homo sapiens, UniProt O00519).
T6 sequence (O00519 whole entry): T2 sequence (whole entry)
In words: Inhibition of human FAAH expressed in COS7 cell membranes pre-incubated for 10 mins before [3H]-AEA substrate addition by liquid scintillation counting. Details: species or system COS-7.

The target of assay [6] is T7, Monoacylglycerol lipase ABHD6 (Homo sapiens, UniProt Q9BV23).
T7 sequence (Q9BV23 whole entry): T1 sequence (whole entry)
The assay can be described thus: Inhibition of human ABHD6 expressed in HEK293 cells assessed as reduction in glycerol production from 1-AG hydrolysis pre-incubated for 30 mins before 1-AG substrate addition and measured 90 mins post substrate addition by fluorescence method. It is filed as cell-based. In outline: as §1

Consider 31 molecules from ChEMBL document CHEMBL3612019, “Revisiting 1,3,4-Oxadiazol-2-ones: Utilization in the Development of ABHD6 Inhibitors” (Bioorg Med Chem, 2015).

Usually inhibition stands for the change of the read-out against control, counted positive when it falls. Broadly, the pIC50 is the negative decadic logarithm of the IC50, by convention in mol/L.

The structures appear in SMILES notation. Calls of active or inactive are those of the source. No cut-off for these calls is given here.

Turning to `COc1nn(Cc2ccc(C#N)cc2)c(=O)o1`, the inhibition entry in assay [1], in assay [2] and in assay [3] was “inactive” in each case. In assay [4], this molecule came in with an inhibition of 25%.

Turning to `COc1nn(Cc2ccccc2)c(=O)o1`, in assay [1], the Activity is 61%. In addition, the inhibition entry in assay [2] and in assay [4] was “inactive” in each case.

For the molecule `COc1nn(Cc2cccc(NC(=O)c3ccccc3)c2)c(=O)o1`, in assay [1], the Activity is 79%. The inhibition result in assay [2] and in assay [3] was “inactive” throughout. In assay [4], this molecule registered an inhibition of 48%.

Turning to `COc1nn(Cc2ccccc2Oc2ccccc2)c(=O)o1`, the Activity in assay [1] is 60%. Also, the inhibition result in assay [4] was “inactive”.

As for `COc1nn(Cc2ccccc2[N+](=O)[O-])c(=O)o1`, the Activity in assay [1] turned out to be 57%. Besides, the inhibition in assay [2] was found to be 36%; in assay [4], 43%. Besides, the inhibition entry in assay [3] is “inactive”.

On to `COc1nn(Cc2ccc(N)cc2)c(=O)o1`, for which the inhibition result in assay [1] and in assay [3] was “inactive” in each case. Besides, the inhibition in assay [2] worked out at 34%; in assay [4], 23%.

In the case of `COc1nn(Cc2ccc(Oc3ccccc3)cc2)c(=O)o1`, the pIC50 at Monoglyceride lipase (hek293) amounted to 6.4. For the same molecule, the Activity in assay [1] came out at 77%.

Take `COc1nn(Cc2cccc(Oc3ccccc3)c2)c(=O)o1`: the Activity in assay [1] stood at 70%.

Turning to `COc1nn(Cc2ccc(OCc3ccccc3)cc2)c(=O)o1`, the results for the IC50 (at Monoglyceride lipase; in assay [5] (read-out: IC50); in assay [5] (read-out: pIC50 (converted))) were 520 nM, 410 nM and 407 nM, respectively. The inhibition entry in assay [1] and in assay [3] was “inactive” throughout.

Take `COc1nn(Cc2ccc(NC(C)=O)cc2)c(=O)o1`: the inhibition entry in assay [1] and in assay [3] was “inactive” each time. Further, the inhibition in assay [2] stood at 37%; in assay [4], 16%.

As to `COc1nn([C@@H](C)c2ccc(CC(C)C)cc2)c(=O)o1`, the inhibition result in assay [1] is “inactive”.

For `COc1cccc(Cn2nc(OC)oc2=O)c1`, the Activity in assay [1] was determined as 70%. The inhibition entry in assay [2] and in assay [3] was “inactive” in each case. Besides, the inhibition in assay [4] amounted to 6%.

`COc1nn(Cc2ccccc2NC(C)=O)c(=O)o1`: the inhibition entry in assay [1] and in assay [3] was “inactive” in each case. The values for the inhibition in assay [2] and in assay [4] were 11% and 3%, respectively.

As for `COc1nn(Cc2ccc(-c3ccccc3)cc2)c(=O)o1`, the inhibition entry in assay [1] is “inactive”.

For `COc1nn(Cc2cccc(Cl)c2)c(=O)o1`, in assay [1], the Activity amounted to 52%. Besides, the inhibition was 37% in assay [2] and 43% in assay [4]. The inhibition result in assay [3] is “inactive”.

Turning to `COc1nn(Cc2ccc3ccccc3c2)c(=O)o1`, the inhibition entry in assay [1], in assay [3] and in assay [4] was “inactive” throughout. The IC50 in assay [5] (read-out: IC50) and in assay [5] (read-out: pIC50 (converted)) was 3980 nM in each case.

For `CCOc1nn(Cc2cccc(N)c2)c(=O)o1`, the inhibition result in assay [1] and in assay [3] was “inactive” throughout. Further, the inhibition in assay [2] stood at 10%; in assay [4], 15%.

Regarding `COc1nn(Cc2ccccc2N)c(=O)o1`, the inhibition result in assay [1] and in assay [3] was “inactive” throughout. For the same molecule, the inhibition turned out to be 8% in assay [2] and 4% in assay [4].

Consider `COc1nn(Cc2cccc(C(F)(F)F)c2)c(=O)o1`, for which the inhibition in assay [2] was determined as 12%; in assay [4], 48%. In addition, in assay [3], the inhibition result is “inactive”. Besides, the IC50 in assay [6] was 870 nM.

As to `COc1nn(Cc2ccccc2-c2ccccc2)c(=O)o1`, the inhibition result in assay [1] and in assay [3] was “inactive” each time. Moreover, the inhibition in assay [2] came out at 23%; in assay [4] it was 8%.

Consider `COc1nn(Cc2cccc(OCc3ccccc3)c2)c(=O)o1`, for which the IC50 on Monoglyceride lipase is 3230 nM; in assay [5] (read-out: IC50), 1510 nM; in assay [5] (read-out: pIC50 (converted)), 1510 nM. Moreover, the Activity in assay [1] turned out to be 53%. Besides, the inhibition result in assay [3] is “inactive”.

On to `COc1nn(Cc2cccc3ccccc23)c(=O)o1`, for which, in assay [1], the Activity is 64%. Moreover, the inhibition was 35% in assay [2] and 11% in assay [4]. Moreover, the inhibition entry in assay [3] was “inactive”.

In the case of `COc1nn(Cc2cccc(C#N)c2)c(=O)o1`, in assay [1], the Activity was 63%. The inhibition entry in assay [2] and in assay [3] was “inactive” in each case. The molecule also came in with an inhibition in assay [4] of 23%.

Consider `COc1nn(Cc2cccc([N+](=O)[O-])c2)c(=O)o1`, for which the Activity in assay [1] was 65%. Further, the inhibition was 7% in assay [2] and 32% in assay [4]. For the same molecule, in assay [3], the inhibition result was “inactive”.

Regarding `COC(=O)c1ccc(Cn2nc(OC)oc2=O)cc1`, the inhibition result in assay [1] and in assay [3] was “inactive” in each case. For the same molecule, the IC50 in assay [5] (read-out: IC50) and in assay [5] (read-out: pIC50 (converted)) was 6760 nM in each case. The inhibition in assay [4] was determined as 15%.

Consider `COc1nn(Cc2ccccc2NC(=O)c2ccccc2)c(=O)o1`, for which the inhibition result in assay [1], in assay [2], in assay [3] and in assay [4] was “inactive” in each case.

Consider `COc1nn(Cc2cccc(NC(C)=O)c2)c(=O)o1`, for which the inhibition result in assay [1], in assay [2] and in assay [3] was “inactive” each time. Further, the inhibition in assay [4] is 12%.

`COc1nn(Cc2ccc(CC(C)C)cc2)c(=O)o1`: the inhibition entry in assay [1] was “inactive”.

Turning to `COc1nn(Cc2ccc([N+](=O)[O-])cc2)c(=O)o1`, the inhibition result in assay [1] and in assay [3] was “inactive” in each case. Further, the inhibition in assay [2] was 18%; in assay [4], 36%.

`COc1nn(Cc2cccc(-c3ccccc3)c2)c(=O)o1`: in assay [1], the inhibition result is “inactive”.

`COc1nn(Cc2ccc(NC(=O)c3ccccc3)cc2)c(=O)o1`: the IC50 was 560 nM at Monoglyceride lipase, 620 nM in assay [5] (read-out: IC50) and 617 nM in assay [5] (read-out: pIC50 (converted)). Further, the Activity in assay [1] was 88%. In assay [3], the inhibition result was “inactive”.
